High-throughput results from PubChem BioAssay.
CRFBP-R2 agonist – CRF-BP/CRF-R2 complex agonism. 0.46% of 350,000 active. HEK293 CRF-R2/CRF-BP, calcium dye fluorescence (FLIPR); percent of saturating CRF peptide response. activation, % at 13.2 µM;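 active = activation of at least 50%, plus an integration ratio under a set limit after plate pattern correction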
TPT1 inh – C. albicans TPT1 enzyme inhibition. inhibition, % at 5 µM. recombinant caTPT1, FP RNA substrate dephosphorylation. 0.81% of 300,000 active. AID 1962;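 active = inhibition above the mean of all tested compounds plus 3 SD, set per screening campaign, cut at about 24% in these data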
Rpn11 block – Rpn11 (human) deubiquitinase inhibition. O00487. human 26S proteasome, Ub4-pepOG fluorescence polarization; 20S core pre-blocked with epoxomicin. calls only at 20 µM. 0.59% of 360,000 active;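 active = inhibition at 20 µM, scaled to each plate's controls, above about 33%, limit read from the data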
Target sequence (O00487 whole entry, looked up): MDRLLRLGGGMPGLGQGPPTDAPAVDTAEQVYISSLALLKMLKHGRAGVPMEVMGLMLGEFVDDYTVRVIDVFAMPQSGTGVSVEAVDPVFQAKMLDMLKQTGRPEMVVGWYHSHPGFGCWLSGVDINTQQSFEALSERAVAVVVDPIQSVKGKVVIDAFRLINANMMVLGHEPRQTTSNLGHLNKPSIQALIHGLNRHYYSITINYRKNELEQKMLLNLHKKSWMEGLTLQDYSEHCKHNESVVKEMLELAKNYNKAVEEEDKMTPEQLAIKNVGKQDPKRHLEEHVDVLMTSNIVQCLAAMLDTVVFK
CSN deneddyl inh – blocks human CSN-mediated cullin deneddylation; 0.38% of 360,000 active; Q92905; AID 651999; Purified CSN, SCF-Nedd8-OG deneddylation, fluorescence polarization; inhibition, % at 12.5 µM;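 active = pattern-corrected inhibition above about 35%, with an unprinted fluorescence ratio check between 0.5 and 1.5, limit read from the data, passing the limit was not always enough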
Target sequence (Q92905 whole entry, looked up, one chain of several): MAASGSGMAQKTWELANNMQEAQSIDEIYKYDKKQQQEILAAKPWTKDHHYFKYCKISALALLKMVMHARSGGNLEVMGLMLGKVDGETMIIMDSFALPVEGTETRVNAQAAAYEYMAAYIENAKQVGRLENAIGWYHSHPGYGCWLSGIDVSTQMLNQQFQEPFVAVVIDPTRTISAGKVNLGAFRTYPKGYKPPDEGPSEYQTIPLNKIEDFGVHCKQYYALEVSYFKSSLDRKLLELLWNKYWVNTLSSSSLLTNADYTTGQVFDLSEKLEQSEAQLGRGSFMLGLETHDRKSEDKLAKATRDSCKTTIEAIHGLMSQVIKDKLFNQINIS
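Material: purified human Csn5 enzyme expressed in HEK293T cells / Medium: Tris buffer pH 7.5, NaCl, DTT, Tween-20, trehalose, ovalbumin / Compound dosing: 12.5 µM single point / Schedule: 90 min incubation of compound, enzyme and substrate at room temperature / Signal: fluorescence polarization of the substrate / Control set: no-enzyme wells high, enzyme-with-substrate wells low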
CRFR2-BP antag – blocks CRF-induced signaling of the CRF-BP/CRF-R2 complex. HEK293 CRF-R2/CRF-BP, CRF-induced calcium fluorescence. inhibition, % at 11.8 µM. 0.59% of 350,000 active;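 active = inhibition of the ligand-induced calcium signal above about 50% at the single tested concentration, limit read from the data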
HNF4A DNA FP – change in binding of human HNF4 alpha to DNA; activity change, % at 10 µM; HNF4a-FITC DNA binding, fluorescence polarization, 1 h; 0.3% of 360,000 active; AID 1224865; P41235; in the data active = activity change above about 30%, passing the limit was not always enough
caTPT1 confirm – TPT1 (C. albicans) inhibition, confirmation | recombinant caTPT1, fluorescence polarization, RNase T1 coupled | shares compounds with TPT1 inh | inhibition, % at 5 µM | 74% of 2,400 active;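 active = inhibition above the primary screen limit, the mean inhibition of all tested compounds plus 3 SD, cut at about 25% in these data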
RNase T1 counter – RNase T1 inhibition in TPT1 counter-screen | RNase T1 cleavage, fluorescence polarization, 1536-well | 83% of 2,400 active | inhibition, % at 5 µM | shares compounds with TPT1 inh | AID 2153;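 active = inhibition above the solvent-only control well mean plus 3 SD, limit set per screening run, cut at about 23% in these data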;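 note: inhibitors block cleavage so intact labeled substrate keeps polarization high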
Hits are given with their value. Compounds with a hit are over-represented: about 2.3% of the library has one in this group of screens.

What do the screens show for `CCOC(=O)c1[nH]c(C)c(C(=O)Nc2ccc(C)c(Cl)c2)c1C`?
CRFBP-R2 agonist: inactive; TPT1 inh: 28.4; Rpn11 block: inactive; CSN deneddyl inh: inactive; CRFR2-BP antag: inactive; HNF4A DNA FP: inactive; caTPT1 confirm: inactive; RNase T1 counter: inactive

How did COc1cccc2cc(C(=O)C3=C(O)C(=O)N(c4cc(C)on4)C3c3cccs3)oc12 (stereo unspecified) do in these assays?
CRFBP-R2 agonist: inactive; TPT1 inh: 31; Rpn11 block: inactive; CSN deneddyl inh: inactive; CRFR2-BP antag: inactive; HNF4A DNA FP: inactive; caTPT1 confirm: inactive; RNase T1 counter: 36

How did O=C(Nc1ccc(S(=O)(=O)Nc2ncccn2)cc1)c1cnc(Cl)c(Cl)c1 do in these assays?
CRFBP-R2 agonist: inactive; TPT1 inh: inactive; Rpn11 block: inactive; CSN deneddyl inh: inactive; CRFR2-BP antag: inactive; HNF4A DNA FP: inactive

What do the screens show for `CC(=O)Nc1cccc(CCc2nc3ccccc3[nH]2)c1`?
CRFBP-R2 agonist: inactive; TPT1 inh: inactive; Rpn11 block: inactive; CSN deneddyl inh: inactive; CRFR2-BP antag: inactive; HNF4A DNA FP: inactive

How did Cc1cc(N2C(=O)C(O)=C(C(=O)c3cc4ccccc4o3)C2c2cccc(Br)c2)no1 (stereo unspecified) do in these assays?
CRFBP-R2 agonist: inactive; TPT1 inh: 31; Rpn11 block: inactive; CSN deneddyl inh: inactive; CRFR2-BP antag: inactive; HNF4A DNA FP: inactive; caTPT1 confirm: inactive; RNase T1 counter: 25

Results for CC(=O)N1CCc2c(sc(NC(=O)c3cccc(N4C(=O)CCC4=O)c3)c2C(N)=O)C1 ?
CRFBP-R2 agonist: inactive; TPT1 inh: 33; Rpn11 block: inactive; CSN deneddyl inh: inactive; CRFR2-BP antag: inactive; HNF4A DNA FP: inactive; caTPT1 confirm: 41; RNase T1 counter: 56

How did Cc1ccc(N=Cc2c(O)c3ccccc3n(C)c2=O)cc1 do in these assays?
CRFBP-R2 agonist: inactive; Rpn11 block: inactive; CSN deneddyl inh: inactive; CRFR2-BP antag: inactive; HNF4A DNA FP: inactive

Results for Cc1ccc2nc(-c3ccccn3)c(N)n2c1 ?
Rpn11 block: inactive; CSN deneddyl inh: inactive; HNF4A DNA FP: inactive

What do the screens show for `CN1CCc2c(sc3c2C(=O)NC(c2cccc(OC(=O)c4cccs4)c2)N3)C1` (stereo unspecified)?
CRFBP-R2 agonist: inactive; TPT1 inh: 99; CSN deneddyl inh: 36; CRFR2-BP antag: inactive; HNF4A DNA FP: 34; caTPT1 confirm: 110; RNase T1 counter: 110

Results for CC1CN(S(=O)(=O)c2ccc(C(=O)O)cc2)CC(C)O1 (stereo unspecified) ?
CRFBP-R2 agonist: inactive; TPT1 inh: inactive; Rpn11 block: inactive; CSN deneddyl inh: inactive; CRFR2-BP antag: inactive; HNF4A DNA FP: inactive

How did CCCN1CCc2c(sc(NC(=O)c3ccc(S(=O)(=O)N(C)c4ccccc4)cc3)c2C(N)=O)C1 do in these assays?
CRFBP-R2 agonist: 99; TPT1 inh: 107; Rpn11 block: inactive; CSN deneddyl inh: inactive; CRFR2-BP antag: inactive; HNF4A DNA FP: 34; caTPT1 confirm: 113; RNase T1 counter: 115

How did Cc1ccc(S(=O)(=O)N2C[C@H]3C(=O)C[C@@H](c4ccccc4F)N(S(=O)(=O)c4ccc(C)cc4)[C@H]3C[C@H]2c2ccccc2)cc1 do in these assays?
Rpn11 block: inactive; CSN deneddyl inh: inactive; HNF4A DNA FP: inactive

What do the screens show for `N#Cc1c(N)n(CCNC(=O)c2ccc(Cl)cc2)c2nc3ccccc3nc12`?
CRFBP-R2 agonist: inactive; TPT1 inh: 26.5; Rpn11 block: inactive; CSN deneddyl inh: inactive; CRFR2-BP antag: inactive; HNF4A DNA FP: inactive; caTPT1 confirm: inactive; RNase T1 counter: 29.9

How did Cc1ccc(NC(=O)COC(=O)c2ccc(-n3cccn3)cc2)cc1C do in these assays?
CRFBP-R2 agonist: inactive; Rpn11 block: inactive; CSN deneddyl inh: inactive; CRFR2-BP antag: inactive; HNF4A DNA FP: inactive

What do the screens show for `COC(=O)c1cc(NC(=O)c2ccccc2)c(=O)oc1C/C=N\OCc1ccc(Cl)cc1Cl`?
CRFBP-R2 agonist: inactive; TPT1 inh: 31; CSN deneddyl inh: inactive; CRFR2-BP antag: inactive; HNF4A DNA FP: inactive; caTPT1 confirm: 28; RNase T1 counter: 36

Results for CCN(CC)c1ccc(/C=C2\NC(=O)NC2=O)cc1 ?
CRFBP-R2 agonist: inactive; TPT1 inh: 27; Rpn11 block: inactive; CSN deneddyl inh: inactive; CRFR2-BP antag: inactive; HNF4A DNA FP: inactive; caTPT1 confirm: 36; RNase T1 counter: 50

How did O=C1NC(c2ccco2)Nc2sc3c(c21)CCN(Cc1ccccc1)C3 (stereo unspecified) do in these assays?
CRFBP-R2 agonist: inactive; TPT1 inh: 53; CSN deneddyl inh: inactive; CRFR2-BP antag: inactive; HNF4A DNA FP: inactive; caTPT1 confirm: 53; RNase T1 counter: 62

What do the screens show for `O=C(Nc1nnc(-c2ccccc2Cl)o1)c1ccco1`?
CRFBP-R2 agonist: inactive; TPT1 inh: inactive; Rpn11 block: inactive; CSN deneddyl inh: inactive; CRFR2-BP antag: inactive; HNF4A DNA FP: inactive

How did COC(=O)C[C@@H]1CC[C@@H](NS(=O)(=O)c2ccc(F)cc2)[C@@H](CO)O1 do in these assays?
CSN deneddyl inh: inactive; HNF4A DNA FP: inactive

How did COc1ccc(S(=O)(=O)N(C)CC(=O)Nc2ccc(C)cc2)cc1OC do in these assays?
CRFBP-R2 agonist: inactive; TPT1 inh: inactive; Rpn11 block: inactive; CSN deneddyl inh: inactive; CRFR2-BP antag: inactive; HNF4A DNA FP: inactive

What do the screens show for `CCc1nnc(NC(=O)CSc2nnc3scc(-c4ccc(C)cc4)n23)s1`?
CRFBP-R2 agonist: inactive; TPT1 inh: inactive; Rpn11 block: inactive; CSN deneddyl inh: inactive; CRFR2-BP antag: inactive; HNF4A DNA FP: inactive

Results for Nc1c(C(=O)N/N=C/c2ccccc2Cl)oc2nc(-c3ccccc3)cc(-c3ccco3)c12 ?
CRFBP-R2 agonist: inactive; TPT1 inh: 71.5; CSN deneddyl inh: inactive; CRFR2-BP antag: inactive; HNF4A DNA FP: inactive; caTPT1 confirm: 91.6; RNase T1 counter: 95.5

Results for C=CCN1C(=O)c2cccc3c(N4CCCCC4)ccc(c23)C1=O ?
CRFBP-R2 agonist: 256; TPT1 inh: 64; Rpn11 block: inactive; CSN deneddyl inh: inactive; CRFR2-BP antag: inactive; HNF4A DNA FP: inactive; caTPT1 confirm: 41; RNase T1 counter: 57

Results for Cn1cccc1C(C#N)c1cccc(F)c1C#N (stereo unspecified) ?
CRFBP-R2 agonist: inactive; TPT1 inh: inactive; Rpn11 block: inactive; CSN deneddyl inh: inactive; CRFR2-BP antag: inactive; HNF4A DNA FP: inactive

Results for CC(C)N1CCc2c(sc(NC(=O)Cc3ccccc3)c2C(N)=O)C1 ?
CRFBP-R2 agonist: inactive; TPT1 inh: inactive; Rpn11 block: inactive; CSN deneddyl inh: inactive; CRFR2-BP antag: inactive; HNF4A DNA FP: inactive

Results for NC(=O)c1c(NC(=O)C2COc3ccccc3O2)sc2c1CCN(Cc1ccccc1)C2 (stereo unspecified) ?
CRFBP-R2 agonist: inactive; TPT1 inh: 67; CSN deneddyl inh: inactive; CRFR2-BP antag: inactive; HNF4A DNA FP: inactive; caTPT1 confirm: 70; RNase T1 counter: 85
